S1P3 antag = S1P3 receptor antagonists, primary screen, cell-based; CHO S1P3 NFAT-BLA reporter, FRET fluorescence, antagonist mode; inhibition, % at 4.98 µM; 0.27% of 170,000 active; AID 485, 2006;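 active = inhibition above the plate cutoff, the mean inhibition of test wells on that plate plus 3 SD, cut at about 28% in these data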;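 also: cells challenged with S1P at its EC80 of 0.8 µM; blue over green emission ratio from cleaved BLA substrate after 4 h stimulation; 0% = S1P-stimulated wells and 100% = unstimulated DMSO-only wells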
Mdm2 ligase inh = MDM2-luciferase reporter signal enhancers, primary screen, MDM2 E3 ligase inhibitor project, cell-based, luminescence, 1536-well; AID 1230, 2008; cell-based MDM2 ubiquitination luciferase reporter, 2 h; 0 = plate control, 100 = twice control, blank-subtracted; signal enhancement, % at 5 µM; 0.11% of 210,000 active;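 active = signal enhancement of 30% or more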;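 also: luminescence tracks abundance of the self-degrading MDM2-luciferase fusion protein; higher signal means inhibition of MDM2 E3 ligase activity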
Target sequence (Q00987 whole entry, looked up, the tested form may be a part): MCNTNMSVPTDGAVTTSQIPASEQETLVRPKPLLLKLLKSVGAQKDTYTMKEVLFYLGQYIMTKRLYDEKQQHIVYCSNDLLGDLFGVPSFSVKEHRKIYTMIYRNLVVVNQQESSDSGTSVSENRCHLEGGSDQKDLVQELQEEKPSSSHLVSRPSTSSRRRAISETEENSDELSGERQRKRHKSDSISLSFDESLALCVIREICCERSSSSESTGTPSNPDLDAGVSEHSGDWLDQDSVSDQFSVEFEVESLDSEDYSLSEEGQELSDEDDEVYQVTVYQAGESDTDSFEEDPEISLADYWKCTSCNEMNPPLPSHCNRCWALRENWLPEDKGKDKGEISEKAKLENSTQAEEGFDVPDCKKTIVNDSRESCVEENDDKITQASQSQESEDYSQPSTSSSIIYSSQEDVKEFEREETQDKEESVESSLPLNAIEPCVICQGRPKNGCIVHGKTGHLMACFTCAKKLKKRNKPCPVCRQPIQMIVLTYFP
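Assay system: mammalian cells stably expressing self-ubiquitinating, self-degrading MDM2 E3–luciferase fusion. Quantity: 2000 cells in each well. Medium: DMEM culture medium. Compound dosing: single-point 5 µM. Timing: cell settling 4 h, compound treatment 2 h, both 37 °C. Technique: luciferase luminescence. Read-out basis: percent signal gain over controls, blank-subtracted. Benchmarks: plate controls and plate blanks.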
CHOP inhibitor = inhibitors of CHOP promoter induction, primary screen, cell-based, unfolded protein response, luciferase reporter; CHO-K1 CHOP-promoter luciferase, tunicamycin-induced, 15-18 h; inhibition, % at 10 µM; 3.8% of 220,000 active;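 active = compounds that reduced the stress-induced luciferase reporter signal by more than about 70% of percent inhibition, limit read from the data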;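 also: 0% = tunicamycin plus vehicle and 100% = wells without tunicamycin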
Hsp70 activator = Hsp70 transcriptional activators, primary screen, cell-based, HeLa, Hsp70 promoter luciferase, luminescence, 10 µM; AID 1203, 2008; activation, % at 10 µM; HeLa Hsp70 promoter luciferase reporter; scaled: vehicle 0, proteasome-inhibitor control 100%; 0.04% of 200,000 active;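 active = activation above the mean across all tested compounds plus 3 SD, cutoff set per campaign, cut at about 5.5% in these data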;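 also: 100% = MG132 at 30 µM as the positive control and 0% = DMSO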
An asterisk follows results filed as active; / = no result given; ! = repeats disagree. Most compounds without a hit are left out; they make up all but 4% or so of the library.

SMILES	S1P3 antag	Mdm2 ligase inh	CHOP inhibitor	Hsp70 activator
O=C1N(Cc2ccc(F)cc2Cl)c2ccccc2C12OCCCO2	/	-5.1	79.7*	-0.3
CC(C)CC(=O)NC1(C(F)(F)F)C(=O)N(CC(C)C)C2=C1C(=O)CC(C)(C)C2 (stereo unspecified)	-4.0	-27.6	6.9	-0.2
O=C(O)c1ccc(N/N=C/c2ccc3c(c2)OCO3)cc1	3.4	-89.7	93.5*	-0.2
CCOc1cccc(C(=O)Nc2nnc(-c3ccco3)s2)c1	1.2	-69.5	73.6*	-0.2
COc1ccc2[nH]c(C(=O)O)c(NC(=O)c3ccccc3[N+](=O)[O-])c2c1	1.9	0.3	-10.2	/
Cc1cc(C)nc(-n2nc(C)cc2NC(=O)c2cccc(S(=O)(=O)N3CCCCC3)c2)n1	/	-32.0	106.8*	0.0
Cc1cc(C(=O)COC(=O)Cc2n[nH]c(=O)c3ccccc23)c(C)n1-c1ccc2c(c1)OCO2	13.2	-13.6	84.6*	-0.7
Fc1ccccc1COc1cccc(/C=N/n2cnnc2)c1	21.2	13.5	71.6*	-0.2
CCOc1ccc(/C=N/OCC(=O)NCc2ccco2)cc1	0.2	-8.9	-3.4	-0.2
CCCCn1c(SCC(=O)NC2CCS(=O)(=O)C2)nc2cc(S(N)(=O)=O)ccc21 (stereo unspecified)	-7.5	-3.5	-3.5	-0.2
O=C(c1ccc(SCc2cccc(Br)c2)c([N+](=O)[O-])c1)N1CCN(c2ccccn2)CC1	1.2	-12.4	10.4	0.0
COC(=O)Nc1ccc(S(=O)(=O)Nc2ccc(C)cc2)cc1	/	-0.8	14.2	0.4
COC(=O)C1C(O)C(C)C(O)C(C)(O)/C=C\C=C(/C)C(=O)Nc2c(C)c(OC(C)=O)c3c(c2O)C(=O)C(C)=C2OCOC(=C23)/C(C)=C/C(C)(O)C(O)C(C)C1O (stereo unspecified)	2.8	-2.6	11.5	/
O=C(N/N=C1/CC(c2ccccc2)Oc2ccccc21)C1CC1 (stereo unspecified)	-5.9	7.9	93.0*	-0.3
Cc1ccc(S(=O)(=O)N[C@H](C(=O)OCC(=O)N2N=C(c3ccc(Cl)cc3)CC2c2ccco2)C(C)C)cc1 (stereo partly specified)	-9.7	-13.0	35.4	-0.2
Cn1nc(C(C)(C)C)cc1C(=O)NCc1ccc(N2CCCC2=O)cc1	10.3	-8.3	83.3*	0.6
CCn1c(=O)c(C(=O)CN2CCOCC2)c(N)n(Cc2ccccc2)c1=O	77.2*	-12.0	15.8	-0.3
COc1ccc(OCC(=O)Nc2ccc(N3CCN(C(=O)c4ccco4)CC3)cc2)cc1	-22.1	-6.1	9.3	-0.1
Cc1c(Nc2nc(C(F)(F)F)nc3ccccc23)c(=O)n(-c2ccccc2)n1C	16.0	-1.8	-5.6	0.1
O=C(Nc1cccc(Cl)c1)c1ccc2c(c1)SC1=NS(=O)(=O)CCN12	-8.8	-27.7	-7.3	-0.2
COc1cc(/C=C2/C(=N)N3C=CSC3=NC2=O)ccc1OCCCOc1ccccc1C	/	-0.6	-0.2	1.6
COc1ccc(C(=O)c2ccc(Cl)cc2)c2ccccc12	/	-14.2	49.4	-0.2
Cc1nc2ccc(C(C(F)(F)F)(C(F)(F)F)C(F)(F)F)cc2[nH]1	11.2	-18.8	72.8*	0.3
COC(=O)c1cccnc1N1CCN(c2ccccc2F)CC1	/	-6.7	36.6	-0.3
Oc1cccc(-c2nc3ccc4ccccc4c3c3c2CCC3)c1	/	-0.1	81.8*	0.6
SMILES	S1P3 antag	Mdm2 ligase inh	CHOP inhibitor	Hsp70 activator
CC(C)CC(=O)NC(=S)Nc1ccc(N2CCN(C(=O)c3cccs3)CC2)cc1	10.1	5.1	76.5*	/
Cc1cccc(OCCn2nc(C(=O)O)c3ccccc3c2=O)c1	/	-0.8	85.4*	-0.4
COc1ccc(NCC(=O)N/N=C(\C)c2cc3ccccc3o2)cc1	-0.5	-18.7	31.7	0.0
CCn1c(=S)[nH]c2cc(S(=O)(=O)N3CCCCC3)ccc21	/	-3.6	-57.2	-0.4
COc1ccccc1NCC(=O)N/N=C(\C)c1cccs1	-17.1	-13.7	-15.7	0.2
CCOc1ccc(N2C(=O)CC(SC(=NC)Nc3ccc4c(c3)OCO4)C2=O)cc1 (stereo unspecified)	/	-15.1	73.2*	-0.2
CCn1c(=O)c([N+](=O)[O-])c(Cl)c2ccccc21	-0.7	1.4	107.6*	-0.2
Cn1cc(S(=O)(=O)Oc2ccccc2)c(=O)n(C)c1=O	2.6	-5.7	12.2	-0.2
CCCNC(=O)c1nnsc1Sc1ccc(Cl)cc1	-14.2	-4.6	1.4	-0.1
O=C(/C=C/c1ccc2c(c1)OCO2)Nc1nc2ccc(F)cc2s1	-1.1	/	-118.9	/
O=C(Cc1cccc2ccccc12)N/N=C/c1ccc(F)cc1	/	-25.0	74.2*	-0.1
Cc1ccc(C)c(NC(NC(=O)c2ccccn2)C(Cl)(Cl)Cl)c1 (stereo unspecified)	0.9	3.8	25.4	-0.5
CCOC(=O)C1CCCN(Cc2ccccc2F)C1 (stereo unspecified)	14.0	-6.6	10.8	-0.2
O=c1ccnc(Nc2ccc3c(c2)OCCO3)[nH]1	-31.7	-23.4	18.1	-0.3
O=C1c2cccc3c(N4CCCCC4)ccc(c23)C(=O)N1c1ccccn1	24.7	4.7	19.7	-0.2
O=C(N/N=C1\CC(c2ccccc2)Oc2ccccc21)c1ccccn1 (stereo unspecified)	-12.3	-18.8	1.5	-0.1
Cc1ccc(N(CC(O)Cn2c3ccccc3c3ccccc32)S(C)(=O)=O)cc1 (stereo unspecified)	/	-12.9	83.0*	0.4
O=C(Cn1ncc2c(=O)oc3ccccc3c21)Nc1nc2ccccc2s1	-29.9	-6.8	88.0*	0.1
CCOc1ccc(-c2nnc3ccc(SCC(=O)Nc4nc5ccccc5s4)nn23)cc1	9.2	-6.7	70.1*	-0.3
O=Cc1cn(-c2ccccc2)nc1-c1cc2ccccc2oc1=O	/	-5.8	88.0*	-0.3
COc1ccc(CNc2nc3c(c(C(F)(F)F)n2)CCCCC3)cc1	/	-13.8	90.1*	-0.4
CCOc1ccc(NC(=O)CC2C(=O)N(CC)C(=S)N2CCN2CCOCC2)cc1 (stereo unspecified)	14.1	-7.0	6.3	-0.3
C=CCNC(=S)NNc1nc2c(c(=O)[nH]1)C1(CCCC1)Cc1ccccc1-2	-6.9	/	31.7	-0.2
CCc1ccc(Nc2nnc(SCn3nnc4ccccc4c3=O)s2)cc1	/	1.3	82.5*	-0.5
O=[n+]1cc(-c2ccc(Cl)cc2)n([O-])c2c1CCCCC2	11.5	-3.1	10.4	-0.2
SMILES	S1P3 antag	Mdm2 ligase inh	CHOP inhibitor	Hsp70 activator
COc1ccc(-c2cc(=O)oc3c(C)c(OC(=O)c4cccs4)ccc23)cc1	-5.4	-25.1	80.2*	-0.3
CCN(CC)c1ccc2c(C)c(Cl)c(=O)oc2c1	6.2	/	17.8	0.0
Cn1cc(C(=O)NCc2ccc(F)cc2)c(=O)c2cc(S(=O)(=O)N3CCCCC3)ccc21	-17.0	-1.7	24.1	-0.6
CCn1c(C)cc(/C=C2\SC(=O)N(CC(=O)Nc3ccc(C)c(C)c3)C2=O)c1C	/	-7.7	93.3*	0.2
COc1cccc(COCC(O)Cn2cnc3cc(C)c(C)cc32)c1 (stereo unspecified)	-6.0	-2.0	12.7	-0.1
N#C/C(=C\Nc1ccc2c(c1)OCCO2)c1nc2ccccc2[nH]1	26.9	-13.4	74.3*	0.0
NC1=NC(=O)/C(=C/c2c(OS(=O)(=O)c3ccc(Cl)cc3)ccc3ccccc23)S1	-9.1	-12.6	94.4*	0.1
